pIC50: −log10 of the molar value. Activity calls are given as the source filed them. The rule behind the calls is not given here.
Tests used:
HeLa = assay: Cytotoxicity against human HeLa cells after 48 hrs by MTT assay; type: functional, cell-based
How it was run: (§1)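 MTT assay. Cells seeded at 1×10^4 per well in DMEM with 10% FBS and grown 24 h at 37 °C under CO2. Compounds diluted in medium, vehicle control included, 48 h exposure. MTT (5 mg/mL stock) added for 4 h, formazan dissolved in DMSO, absorbance read at 570 nm. IC50 taken as the average of three independent experiments.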

HepG2 = assay: Cytotoxicity against human HepG2 cells after 48 hrs by MTT assay; type: functional, cell-based; conditions: HepG2, 48 h; how it was run: as §1
A549 [1] = assay: Cytotoxicity against human A549 cells after 48 hrs by MTT assay; type: functional, cell-based; conditions: A549, 48 h; how it was run: as §1
ACHN = assay: Cytotoxicity against human ACHN cells after 48 hrs by MTT assay; type: functional, cell-based; how it was run: as §1
MCF7 = assay: Cytotoxicity against human MCF7 cells after 48 hrs by MTT assay; type: functional, cell-based; conditions: MCF7, 48 h; how it was run: as §1
A549 [2] = assay: Induction of cell cycle arrest in human A549 cells assessed as accumulation at subG1 phase at 50 nM after 48 hrs by propidium iodide staining based flow cytometry (reference value: 1.41%); type: functional
A549 [3] = assay: Induction of cell cycle arrest in human A549 cells assessed as accumulation at G0/G1 phase at 50 nM after 48 hrs by propidium iodide staining based flow cytometry (reference value: 87.75%); type: functional
A549 [4] = assay: Induction of cell cycle arrest in human A549 cells assessed as accumulation at S phase at 50 nM after 48 hrs by propidium iodide staining based flow cytometry (reference value: 4.69%); type: functional
A549 [5] = assay: Induction of cell cycle arrest in human A549 cells assessed as accumulation at G2/M phase at 50 nM after 48 hrs by propidium iodide staining based flow cytometry (reference value: 6.15%); type: functional
Tubulin (Homo sapiens) [6] = target: T1, Tubulin (Homo sapiens) (UniProt P68371+Q9H4B7+P0DPH7+P68366+Q13509+Q71U36+P04350+Q3ZCM7+P07437+P68363+Q9BQE3+Q6PEY2+Q13885+Q9BVA1+Q9BUF5); assay: Binding affinity to tubulin (unknown origin) incubated for 60 mins by colchicine competition assay; type: protein-complex assay
How it was run: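 Tubulin (3 μM) incubated with test agents (5, 10, 15, 20 μM) with and without 3 μM colchicine in 30 mM Tris buffer, 60 min at 37 °C. Tubulin–colchicine fluorescence read at ex 350/em 435 nm. Compound-alone signal subtracted from the compound+colchicine signal, Tris blank subtracted, values normalized to DMSO control. CA-4 positive control, taxol negative control.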

A549 [7] = assay: Induction of microtubule network disruption in human A549 cells at 25 nM incubated for 48 hrs by immunohistochemistry; type: cell-based
How it was run: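 A549 cells on glass coverslips exposed to 25 nM for 48 h, with CA-4 at 25 nM in parallel. Fixed in 3% paraformaldehyde/0.02% glutaraldehyde and permeabilized in methanol overnight at 4 °C. Blocked with 1% BSA, stained with mouse anti-tubulin primary and FITC-labelled anti-mouse IgG, and examined by fluorescence microscopy for microtubule network integrity.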

A549 [8] = assay: Induction of cell cycle arrest in human A549 cells assessed as accumulation at subG1 phase at 25 nM after 48 hrs by propidium iodide staining based flow cytometry (reference value: 1.41%); type: functional
A549 [9] = assay: Induction of cell cycle arrest in human A549 cells assessed as accumulation at G0/G1 phase at 25 nM after 48 hrs by propidium iodide staining based flow cytometry (reference value: 87.75%); type: functional
A549 [10] = assay: Induction of cell cycle arrest in human A549 cells assessed as accumulation at S phase at 25 nM after 48 hrs by propidium iodide staining based flow cytometry (reference value: 4.69%); type: functional
A549 [11] = assay: Induction of cell cycle arrest in human A549 cells assessed as accumulation at G2/M phase at 25 nM after 48 hrs by propidium iodide staining based flow cytometry (reference value: 6.15%); type: functional
Tubulin (Homo sapiens) [12] = target: T1, Tubulin (Homo sapiens); assay: Inhibition of tubulin (unknown origin) polymerization at 3 uM incubated for 1 hr by fluorescence assay; type: protein-complex assay
How it was run: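 Fluorescence-reporter tubulin polymerization kit. PEM buffer with […], compounds at 3 μM final concentration. Fluorescence followed at ex 360/em 420 nm for 1 h at 37 °C. CA-4 positive control. Mean ± SD from two experiments, each in triplicate.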

Tubulin = assay: Inhibition of tubulin (unknown origin) polymerization incubated for 1 hr by fluorescence assay; type: protein-complex assay, Homo sapiens
A549 [13] = assay: Induction of apoptosis in human A549 cells assessed as chromatin condensation at 25 nM incubated for 48 hrs by Hoechst staining based fluorescent microscopy; type: functional, cell-based
How it was run: (§2)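 A549 cells, 10,000 per coverslip, cultured 24 h, then exposed to 25 nM for 48 h. Stained with Hoechst 33258 (0.5 mg/mL) for 30 min at 37 °C and washed in PBS. Random fields imaged by fluorescence microscopy and scored qualitatively for chromatin condensation, nuclear fragmentation and apoptotic bodies.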

A549 [14] = assay: Induction of apoptosis in human A549 cells assessed as nuclear fragmentation at 25 nM incubated for 48 hrs by Hoechst staining based fluorescent microscopy; type: functional, cell-based; how it was run: as §2
A549 [15] = assay: Induction of apoptosis in human A549 cells assessed as apoptotic bodies level at 25 nM incubated for 48 hrs by Hoechst staining based fluorescent microscopy; type: functional, cell-based; how it was run: as §2
A549 [16] = assay: Induction of mitochondrial membrane potential loss in human A549 cells at 25 nM incubated for 48 hrs by JC1 dye staining based fluorescence assay; type: functional, cell-based
How it was run: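 A549 cells exposed to 25 nM for 48 h, then loaded with JC-1 for 20 min at 37 °C. JC-1 green monomer emission (525 nm) compared with red aggregate emission (590 nm) to read depolarization. CA-4 at 25 nM included.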

A549 [17] = assay: Induction of ROS generation in human A549 cells at 25 nM incubated for 48 hrs by DCFH-DA staining based fluorescence assay; type: functional, cell-based
How it was run: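 A549 cells exposed to 25 nM for 48 h, then loaded with 5 μM DCFH-DA for 30 min at 37 °C. DCF fluorescence read at ex 485/em 530 nm. CA-4 at 25 nM run in parallel.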

A549 [18] = assay: Induction of apoptosis in human A549 cells assessed as caspase-3 activation at 25 nM incubated for 48 hrs by ELISA method; type: functional
How it was run: (§3)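 A549 cells treated 48 h at 25 or 50 nM, with CA-4 at 50 nM as reference. Cells pelleted, PBS-washed, lysed 15 min and centrifuged. Supernatant assayed with a colorimetric caspase-3 kit. Mean ± SD from two experiments, each in triplicate.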

A549 [19] = assay: Induction of apoptosis in human A549 cells assessed as caspase-3 activation at 50 nM incubated for 48 hrs by ELISA method; type: functional; how it was run: as §3
A549 [20] = assay: Induction of DNA fragmentation in human A549 cells at 25 nM incubated for 48 hrs by agarose gel electrophoresis method; type: functional, cell-based
How it was run: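 A549 cells (1×10^6) plated for 24 h, then exposed to 25 nM for 48 h. Cells pelleted and lysed. Lysate treated with SDS and RNase A for 2 h at 56 °C, then proteinase K for 2 h at 37 °C. DNA precipitated with ammonium acetate and cold ethanol, redissolved in TE buffer, and laddering run on 2% agarose gel.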

Row | Activity (Tubulin (Homo sapiens) [6]) | Structure (SMILES) | pIC50 (HeLa) | pIC50 (HepG2) | pIC50 (A549 [1]) | pIC50 (ACHN) | pIC50 (MCF7) | Activity (A549 [2]) [%] | Activity (A549 [3]) [%] | Activity (A549 [4]) [%] | Activity (A549 [5]) [%] | Activity (A549 [7]) | further results
1 | – | COc1cccc(Cn2cc(C(=O)Nc3c(/C=C\c4cc(OC)c(OC)c(OC)c4)ccc(OC)c3O)nn2)c1 | 5.34 | 5.71 | 5.79 | 5.02 | 5.71 | – | – | – | – | – | –
2 | – | COc1cc(/C=C\c2cc(OC)c(OC)c(OC)c2)cc(NC(=O)c2cn(Cc3cccc(Oc4ccccc4)c3)nn2)c1OC | 5.23 | 5.40 | 5.57 | 5.18 | 5.37 | – | – | – | – | – | –
3 | – | COc1cccc(Cn2cc(C(=O)Nc3cc(/C=C\c4cc(OC)c(OC)c(OC)c4)ccc3OC)nn2)c1 | 5.94 | 5.74 | 5.73 | 5.28 | 5.79 | – | – | – | – | – | –
4 | – | COc1ccc(Cn2cc(C(=O)Nc3cc(/C=C\c4cc(OC)c(OC)c(OC)c4)ccc3OC)nn2)cc1 | 5.53 | 5.68 | 5.67 | 5.48 | 5.43 | – | – | – | – | – | –
5 | – | COc1ccc(/C=C\c2cc(OC)c(OC)c(OC)c2)c(NC(=O)c2cn(Cc3cccc(Oc4ccccc4)c3)nn2)c1O | 5.30 | 5.33 | 5.44 | 5.13 | 5.37 | – | – | – | – | – | –
6 | Active | COc1ccc(Cn2cc(C(=O)Nc3cc(/C=C\c4cc(OC)c(OC)c(OC)c4)cc(OC)c3OC)nn2)cc1 | 7.09 | 7.01 | 7.36 | 5.77 | 6.09 | 3.46 | 62.01 | 7.9 | 26.63 | Active | Activity (A549 [8]): 1.2%; Activity (A549 [9]): 69.59%; Activity (A549 [10]): 7.84%; Activity (A549 [11]): 21.37%; inhibition (Tubulin (Homo sapiens) [12]): 70.9%; pIC50 (Tubulin): 6.02; Activity (A549 [13]): Active; Activity (A549 [14]): Active; Activity (A549 [15]): Active; Activity (A549 [16]): Active; Activity (A549 [17]): Active; fold change (FC) (A549 [18]): 3; fold change (FC) (A549 [19]): 3; Activity (A549 [20]): Active
7 | – | COc1cc(/C=C\c2cc(OC)c(OC)c(OC)c2)cc(NC(=O)c2cn(Cc3cc(OC)c(OC)c(OC)c3)nn2)c1OC | 6.14 | 5.47 | 6.74 | 5.32 | 5.86 | – | – | – | – | – | –
8 | Active | COc1ccc(/C=C\c2cc(OC)c(OC)c(OC)c2)cc1NC(=O)c1cn(Cc2ccc(F)cc2)nn1 | 7.17 | 7.24 | 7.28 | 5.78 | 6.22 | 4.36 | 61.99 | 7.93 | 25.73 | Active | Activity (A549 [8]): 1.52%; Activity (A549 [9]): 75.42%; Activity (A549 [10]): 5.49%; Activity (A549 [11]): 17.57%; inhibition (Tubulin (Homo sapiens) [12]): 66.8%; pIC50 (Tubulin): 5.94; Activity (A549 [13]): Active; Activity (A549 [14]): Active; Activity (A549 [15]): Active; Activity (A549 [16]): Active; Activity (A549 [17]): Active; fold change (FC) (A549 [18]): 3; fold change (FC) (A549 [19]): 3; Activity (A549 [20]): Active

Row | Structure (SMILES) | Activity (Tubulin (Homo sapiens) [6]) | pIC50 (HeLa) | pIC50 (HepG2) | pIC50 (A549 [1]) | pIC50 (ACHN) | pIC50 (MCF7) | Activity (A549 [2]) [%] | Activity (A549 [3]) [%] | Activity (A549 [4]) [%] | Activity (A549 [5]) [%] | Activity (A549 [7]) | further results
9 | COc1ccc(/C=C\c2cc(OC)c(OC)c(OC)c2)cc1O [COMBRETASTATIN A4] | Active | 7.74 | – | 7.28 | 8.30 | – | 4.11 | 61.32 | 8.09 | 26.48 | Active | –

From ChEMBL document CHEMBL3352728, “Synthesis and biological evaluation of 1,2,3-triazole linked aminocombretastatin conjugates as mitochondrial mediated apoptosis inducers” (Bioorg Med Chem, 2014)
